Experiments:
[1] = Prodrug activation assessed as induction of NaBH4-induced […] release at 60 mM after 24 hrs by head space gas chromatography mass spectrometry analysis; conditions: 60000 µM
Summary of the method: (§1)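 Compounds dissolved at 60 mM in 5% DMSO/H2O and held at room temperature in sealed vials. Headspace sampled at 8, 16 and 24 h for HS-GC–MS on an HP-5MS column with helium carrier at 1 mL/min, 50:1 split, and EI at 70 eV. SCAN mode was used to set SIM for MeSeH (tR 1.5 min) and DiMeDiSe (tR 2.9 min). Read-out was peak area.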

[2] = Prodrug activation assessed as induction of NaBH4-induced DiMeDiSe release at 60 mM after 8 hrs by head space gas chromatography mass spectrometry analysis; conditions: 60000 µM; summary of the method: as §1
[3] = Prodrug activation assessed as induction of NaBH4-induced […] release at 60 mM after 16 hrs by head space gas chromatography mass spectrometry analysis; conditions: 60000 µM; summary of the method: as §1
[4] = Prodrug activation assessed as induction of NaBH4-induced MeSeH release at 60 mM after 8 hrs by head space gas chromatography mass spectrometry analysis; conditions: 60000 µM; summary of the method: as §1
[5] = tested on: HT-29; test: Cytotoxicity against human HT-29 cells after 72 hrs by MTT assay; assay type: functional; conditions: HT-29, 72 h; for GI50: read-out: pGI50 (converted)
[6] = tested on: MCF7; test: Cytotoxicity against human MCF7 cells after 72 hrs by MTT assay; assay type: functional; conditions: MCF7, 72 h; for GI50: read-out: pGI50 (converted)

Row | SMILES | Drug metabolism [1] | Drug metabolism [2] | Drug metabolism [3] | Drug metabolism [4] | TGI [5] [µM] | GI50 [5] [µM] | GI50 [6] [µM] | CC50 ([6]; read-out: LC50 (the source's name)) [µM]
1 | C[Se]/C(=N\C(=O)c1ccco1)NC(=O)c1ccco1 | Active | Active | Active | Active | – | – | – | –
2 | C[Se]/C(=N\C(=O)c1cccs1)NC(=O)c1cccs1 | Active | Active | Active | Not Active | – | – | – | –
3 | C[Se]/C(=N\C(=O)c1sccc1Cl)NC(=O)c1sccc1Cl | – | Active | – | Active | 38.8 | – | – | –
4 | C[Se]/C(=N\C(=O)c1csc([N+](=O)[O-])c1)NC(=O)c1csc([N+](=O)[O-])c1 | – | Not Active | – | Active | – | – | – | –
5 | C[Se]/C(=N\C(=O)c1ccno1)NC(=O)c1ccno1 | – | Active | – | Not Active | – | – | – | –
6 | C[Se]/C(=N\C(=O)c1cc2ccccc2s1)NC(=O)c1cc2ccccc2s1 | – | Not Active | – | Not Active | 40.1 | 5.62 | 5.07 | –
7 | C[Se]/C(=N\C(=O)c1ccc2c(c1)OCO2)NC(=O)c1ccc2c(c1)OCO2 | – | Not Active | – | Not Active | – | 0.53 | 0.99 | –
8 | C[Se]/C(=N\C(=O)c1cnc2ccccc2c1)NC(=O)c1cnc2ccccc2c1 | Active | Not Active | Active | Not Active | – | 0.2 | 0.66 | –
9 | C[Se]/C(=N\C(=O)c1cc(-c2ccccc2)nc2ccccc12)NC(=O)c1cc(-c2ccccc2)nc2ccccc12 | – | Not Active | – | Not Active | 32.6 | 0.46 | 0.49 | –
10 | C[Se]/C(=N\C(=O)c1c2ccccc2nc2ccccc12)NC(=O)c1c2ccccc2nc2ccccc12 | Active | Not Active | Active | Not Active | 64 | 7.63 | 73.9 | –
11 | CC[C@@]1(O)C(=O)OCc2c1cc1n(c2=O)Cc2cc3ccccc3nc2-1 [CAMPTOTHECIN] | – | – | – | – | 0.79 | – | – | –
12 | COc1cccc2c1C(=O)c1c(O)c3c(c(O)c1C2=O)C[C@@](O)(C(=O)CO)C[C@@H]3O[C@H]1C[C@H](N)[C@H](O)[C@H](C)O1 [DOXORUBICIN] | – | – | – | – | 6.31 | – | – | –
13 | CN(Cc1cnc2nc(N)nc(N)c2n1)c1ccc(C(=O)N[C@@H](CCC(=O)O)C(=O)O)cc1 [METHOTREXATE] | – | – | – | – | – | – | – | > 100
14 | CC(=O)O[C@H]1C(=O)[C@@]2(C)[C@H]([C@H](OC(=O)c3ccccc3)[C@]3(O)C[C@H](OC(=O)[C@H](O)[C@@H](NC(=O)c4ccccc4)c4ccccc4)C(C)=C1C3(C)C)[C@]1(OC(C)=O)CO[C@@H]1C[C@@H]2O [PACLITAXEL] | – | – | – | – | 0.2 | – | – | –

Source: ChEMBL document CHEMBL2407057, “Structural variations on antitumour agents derived from bisacylimidoselenocarbamate. A proposal for structure-activity relationships based on the analysis of conformational behaviour” (Eur J Med Chem, 2013)
